{"source": "ChEMBL document CHEMBL1165950", "about": "“Design and synthesis of new potent anticancer pyrazoles with high FLT3 kinase inhibitory selectivity” (Bioorg Med Chem, 2010)", "format_in_all_cases": "functional", "key": {"NCI-H226": {"system": "NCI-H226", "assay": "Cytotoxicity against human NCI-H226 cells assessed as cell growth at 10 uM", "conditions": "read-out: Activity", "method_in_brief": "(§1)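 NCI-60 screen: cells grown in RPMI 1640 with 5% FBS and 2 mM L-glutamine, plated at 5000–40,000 cells/well according to doubling time, and preincubated 24 h at 37 °C, 5% CO2. The single 10 µM dose (DMSO stock) was added, then incubated 48 h. Cells were TCA-fixed and stained with 0.4% SRB, read at 515 nm, and growth % calculated against time-zero and control plates.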"}, "SR": {"system": "SR", "assay": "Cytotoxicity against human SR cells assessed as cell growth at 10 uM", "conditions": "read-out: Activity", "method_in_brief": "as §1"}, "OVCAR-8": {"system": "OVCAR-8", "assay": "Cytotoxicity against human OVCAR8 cells assessed as cell growth at 10 uM", "conditions": "read-out: Activity", "method_in_brief": "as §1"}, "SF-539": {"system": "SF-539", "assay": "Cytotoxicity against human SF539 cells assessed as cell growth at 10 uM", "conditions": "read-out: Activity", "method_in_brief": "as §1"}, "NCI/ADR-RES": {"system": "NCI/ADR-RES", "assay": "Cytotoxicity against human NCI/ADR-RES cells assessed as cell growth at 10 uM", "conditions": "read-out: Activity", "method_in_brief": "as §1"}, "A549": {"system": "A549", "assay": "Cytotoxicity against human A549 cells assessed as cell growth at 10 uM", "conditions": "read-out: Activity", "method_in_brief": "(§2)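 Single-dose NCI-60 screen at 10 µM. Cells were grown in RPMI 1640 with 5% FBS and 2 mM L-glutamine, then treated for 48 h at 37 °C. Protein was measured by SRB staining with absorbance at 515 nm. Percentage growth was recorded, and inhibition percentage was calculated as 100 minus growth percentage.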"}, "KM12": {"system": "KM12", "assay": "Cytotoxicity against human KM12 cells assessed as cell growth at 10 uM", "conditions": "read-out: Activity", "method_in_brief": "as §1"}, "HOP-62": {"system": "HOP-62", "assay": "Cytotoxicity against human HOP62 cells assessed as cell growth at 10 uM", "conditions": "read-out: Activity", "method_in_brief": "as §2"}, "NCI-H23": {"system": "NCI-H23", "assay": "Cytotoxicity against human NCI-H23 cells assessed as cell growth at 10 uM", "conditions": "read-out: Activity", "method_in_brief": "as §1"}, "HCT-15": {"system": "HCT-15", "assay": "Cytotoxicity against human HCT15 cells assessed as cell growth at 10 uM", "conditions": "read-out: Activity", "method_in_brief": "as §2"}, "[1]": {"assay": "Growth inhibition of human NCI60 cells at 10 uM after 48 hrs by sulforhodamine B assay relative to control", "conditions": "NCI60, 48 h, read-out: GI", "method_in_brief": "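Single-dose NCI screen at 10 µM across the 60-line panel, 48 h exposure at 37 °C after a 24 h preincubation. Adherent cells were fixed with cold TCA and stained with 0.4% SRB, and absorbance was read at 515 nm. Inhibition % was taken as 100 minus growth %, and the mean across all lines was reported.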"}, "CAKI-1": {"system": "CAKI-1", "assay": "Cytotoxicity against human Caki1 cells assessed as cell growth at 10 uM", "conditions": "read-out: Activity", "method_in_brief": "as §2"}, "OVCAR-5": {"system": "OVCAR-5", "assay": "Cytotoxicity against human OVCAR5 cells assessed as cell growth at 10 uM", "conditions": "read-out: Activity", "method_in_brief": "as §1"}, "[2]": {"assay": "Cytotoxicity against human […] cells assessed as cell growth at 10 uM", "conditions": "read-out: Activity", "method_in_brief": "as §1"}, "COLO 205": {"system": "COLO 205", "assay": "Cytotoxicity against human COLO205 cells assessed as cell growth at 10 uM", "conditions": "read-out: Activity", "method_in_brief": "as §2"}, "RXF 393": {"system": "RXF 393", "assay": "Cytotoxicity against human RXF393 cells assessed as cell growth at 10 uM", "conditions": "read-out: Activity", "method_in_brief": "as §1"}, "UACC-257": {"system": "UACC-257", "assay": "Cytotoxicity against human UACC257 cells assessed as cell growth at 10 uM", "conditions": "read-out: Activity", "method_in_brief": "as §1"}, "SF-295": {"system": "SF-295", "assay": "Cytotoxicity against human SF295 cells assessed as cell growth at 10 uM", "conditions": "read-out: Activity", "method_in_brief": "as §1"}, "SK-MEL-28": {"system": "SK-MEL-28", "assay": "Cytotoxicity against human SK-MEL-28 cells assessed as cell growth at 10 uM", "conditions": "read-out: Activity", "method_in_brief": "as §1"}, "CCRF-CEM": {"system": "CCRF-CEM", "assay": "Cytotoxicity against human CCRF-CEM cells assessed as cell growth at 10 uM", "conditions": "read-out: Activity", "method_in_brief": "as §2"}, "A498": {"system": "A498", "assay": "Cytotoxicity against human A498 cells assessed as cell growth at 10 uM", "conditions": "read-out: Activity", "method_in_brief": "as §2"}, "HL-60(TB)": {"system": "HL-60(TB)", "assay": "Cytotoxicity against human HL-60(TB) cells assessed as cell growth at 10 uM", "conditions": "read-out: Activity", "method_in_brief": "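NCI 60-cell panel screen at a single concentration of 10 µM. Cells are grown in RPMI 1640 with 5% FBS and 2 mM L-glutamine and read by SRB protein staining at 515 nm. Percent growth is measured relative to time-zero and untreated controls; inhibition % is 100 minus growth %.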"}, "ACHN": {"system": "ACHN", "assay": "Cytotoxicity against human ACHN cells assessed as cell growth at 10 uM", "conditions": "read-out: Activity", "method_in_brief": "as §2"}, "MDA-MB-468": {"system": "MDA-MB-468", "assay": "Cytotoxicity against human MDA-MB-468 cells assessed as cell growth at 10 uM", "conditions": "read-out: Activity", "method_in_brief": "as §1"}, "HCT-116": {"system": "HCT-116", "assay": "Cytotoxicity against human HCT116 cells assessed as cell growth at 10 uM", "conditions": "read-out: Activity", "method_in_brief": "as §2"}, "K562": {"system": "K562", "assay": "Cytotoxicity against human K562 cells assessed as cell growth at 10 uM", "conditions": "read-out: Activity", "method_in_brief": "as §2"}, "SW-620": {"system": "SW-620", "assay": "Cytotoxicity against human SW620 cells assessed as cell growth at 10 uM", "conditions": "read-out: Activity", "method_in_brief": "as §1"}, "T47D": {"system": "T47D", "assay": "Cytotoxicity against human T47D cells assessed as cell growth at 10 uM", "conditions": "read-out: Activity", "method_in_brief": "as §1"}, "SF-268": {"system": "SF-268", "assay": "Cytotoxicity against human SF268 cells assessed as cell growth at 10 uM", "conditions": "read-out: Activity", "method_in_brief": "as §1"}, "EKVX": {"system": "EKVX", "assay": "Cytotoxicity against human EKVX cells assessed as cell growth at 10 uM", "conditions": "read-out: Activity", "method_in_brief": "as §2"}}}
{"smiles": "COc1cc(C)cc(-c2c(-c3ccnc(-c4cccc(NC(C)=O)c4)c3)cnn2CC#N)c1", "values": [{"measurement": "growth at 10 µM", "setting": "NCI-H226", "value": 93.1, "unit": "%"}, {"measurement": "growth at 10 µM", "setting": "SR", "value": 80.9, "unit": "%"}, {"measurement": "growth at 10 µM", "setting": "OVCAR-8", "value": 88, "unit": "%"}, {"measurement": "growth at 10 µM", "setting": "SF-539", "value": 84.5, "unit": "%"}, {"measurement": "growth at 10 µM", "setting": "NCI/ADR-RES", "value": 87.3, "unit": "%"}, {"measurement": "growth at 10 µM", "setting": "A549", "value": 86.7, "unit": "%"}, {"measurement": "growth at 10 µM", "setting": "KM12", "value": 109, "unit": "%"}, {"measurement": "growth at 10 µM", "setting": "HOP-62", "value": 98.9, "unit": "%"}, {"measurement": "growth at 10 µM", "setting": "NCI-H23", "value": 95.3, "unit": "%"}, {"measurement": "growth at 10 µM", "setting": "HCT-15", "value": 94.5, "unit": "%"}, {"measurement": "inhibition of growth at 10 µM", "setting": "[1]", "value": 9.4, "unit": "%"}, {"measurement": "growth at 10 µM", "setting": "CAKI-1", "value": 77.3, "unit": "%"}, {"measurement": "growth at 10 µM", "setting": "OVCAR-5", "value": 91.6, "unit": "%"}, {"measurement": "growth at 10 µM", "setting": "[2]", "value": 79.9, "unit": "%"}, {"measurement": "growth at 10 µM", "setting": "COLO 205", "value": 93.5, "unit": "%"}, {"measurement": "growth at 10 µM", "setting": "RXF 393", "value": 81.5, "unit": "%"}, {"measurement": "growth at 10 µM", "setting": "UACC-257", "value": 89.8, "unit": "%"}, {"measurement": "growth at 10 µM", "setting": "SF-295", "value": 102, "unit": "%"}, {"measurement": "growth at 10 µM", "setting": "SK-MEL-28", "value": 104, "unit": "%"}, {"measurement": "growth at 10 µM", "setting": "CCRF-CEM", "value": 88.9, "unit": "%"}, {"measurement": "growth at 10 µM", "setting": "A498", "value": 74.2, "unit": "%"}, {"measurement": "growth at 10 µM", "setting": "HL-60(TB)", "value": 74.7, "unit": "%"}, {"measurement": "growth at 10 µM", "setting": "ACHN", "value": 86, "unit": "%"}, {"measurement": "growth at 10 µM", "setting": "MDA-MB-468", "value": 82.8, "unit": "%"}, {"measurement": "growth at 10 µM", "setting": "HCT-116", "value": 96.4, "unit": "%"}, {"measurement": "growth at 10 µM", "setting": "K562", "value": 86.4, "unit": "%"}, {"measurement": "growth at 10 µM", "setting": "SW-620", "value": 104, "unit": "%"}, {"measurement": "growth at 10 µM", "setting": "T47D", "value": 79.3, "unit": "%"}, {"measurement": "growth at 10 µM", "setting": "SF-268", "value": 97.3, "unit": "%"}, {"measurement": "growth at 10 µM", "setting": "EKVX", "value": 100, "unit": "%"}]}
